Measured values taken from ChEMBL document CHEMBL4627282, “Synthesis of guggulsterone derivatives as potential anti-austerity agents against PANC-1 human pancreatic cancer cells” (Bioorg Med Chem Lett, 2020).
The source made the active and inactive calls. The rule behind the calls is not given here.

Key:
PANC-1 [1] = assay: Anti-austerity activity against human PANC1 cells assessed as cell killing incubated in nutrient deprived medium; assay type: functional
How it was run: (§1)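 PANC-1 cells were exposed to a concentration series in nutrient-deprived medium (NDM; no glucose, amino acids or serum) and, in parallel, in complete DMEM. Survival was plotted against log concentration, and PC50, the concentration preferentially cytotoxic under starvation, was read from the curve.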

PANC-1 [2] = assay: Cytotoxicity against human PANC1 cells incubated in normal DMEM medium; assay type: cell-based; how it was run: as §1
PANC-1 [3] = assay: Induction of cell death in human PANC1 cells assessed as rounded cell morphology at 5 uM incubated for 24 hrs in nutrient deprived medium by ethidium bromide and acridine orange dye based phase contrast microscopy; assay type: functional
How it was run: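 PANC-1 cells treated in NDM for 24 h, then double-stained with ethidium bromide and acridine orange. They were imaged in fluorescence (green for live, red for dead or dying) and phase-contrast modes on a digital microscope, and morphology was judged against untreated controls.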

PANC-1 [4] = assay: Induction of cell death in human PANC1 cells assessed as swelling of cells at 5 uM incubated in nutrient deprived medium measured every 10 mins for 12 hrs by live cell imaging analysis; assay type: functional, cell-based
PANC-1 [5] = assay: Inhibition of cell migration in human PANC1 cells at 5 uM incubated in nutrient deprived medium measured every 10 mins for 24 hrs by live cell imaging analysis; assay type: functional, cell-based
PANC-1 [6] = assay: Inhibition of colony formation in human PANC1 cells at 50 uM incubated for 10 days in nutrient deprived medium by crystal violet staining based assay; assay type: functional, cell-based
PANC-1 [7] = assay: Induction of cell death in human PANC1 cells assessed as cell shrinkage at 5 uM incubated in nutrient deprived medium measured every 10 mins for 12 hrs by live cell imaging analysis; assay type: functional, cell-based
PANC-1 [8] = assay: Induction of cell death in human PANC1 cells assessed as leakage of cytoplasmic content at 5 uM incubated in nutrient deprived medium measured every 10 mins for 12 hrs by live cell imaging analysis; assay type: functional, cell-based
PANC-1 [9] = assay: Selectivity index, ratio of IC50 for human PANC1 cells incubated in normal DMEM medium to PC50 for human PANC1 cells incubated in nutrient-deprived medium
PANC-1 [10] = assay: Inhibition of colony formation in human PANC1 cells incubated for 10 days in DMEM by crystal violet staining based assay
PANC-1 [11] = assay: Inhibition of cell migration in human PANC1 cells at 3 uM incubated in nutrient deprived medium measured every 10 mins for 24 hrs by live cell imaging analysis; assay type: functional, cell-based
How it was run: (§2)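 Cells were treated in NDM in a stage-top incubator at 37 °C under 5% CO2. Phase-contrast images were captured every 10 min for 24 h on a digital imaging system with a 10× objective. Cell mobility, shrinkage, swelling and leakage of cytoplasm were scored from the time-lapse record.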

PANC-1 [12] = assay: Inhibition of colony formation in human PANC1 cells at 1.25 uM incubated for 10 days in DMEM by crystal violet staining based assay; conditions: PANC-1, 240 h
PANC-1 [13] = assay: Induction of cell death in human PANC1 cells assessed as leakage of cytoplasmic content at 3 uM incubated in nutrient deprived medium measured every 10 mins for […] by live cell imaging analysis; assay type: functional, cell-based; how it was run: as §2
PANC-1 [14] = assay: Induction of cell death in human PANC1 cells assessed as rounded cell morphology at 3 uM incubated for 24 hrs in nutrient deprived medium by ethidium bromide and acridine orange dye based phase contrast microscopy; assay type: functional
How it was run: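 PANC-1 cells were held in NDM for 24 h with compound, alongside untreated controls, then double-stained with acridine orange and ethidium bromide. Imaging was in fluorescence (green AO marks live cells, red EB marks dead or dying cells) and in phase-contrast mode to assess morphology.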

PANC-1 [15] = assay: Induction of cell death in human PANC1 cells assessed as cell shrinkage at 3 uM incubated in nutrient deprived medium measured every 10 mins […] by live cell imaging analysis; assay type: functional, cell-based; how it was run: as §2
PANC-1 [16] = assay: Induction of cell death in human PANC1 cells assessed as swelling of cells at 3 uM incubated in nutrient deprived medium measured every 10 mins for […] by live cell imaging analysis; assay type: functional, cell-based; how it was run: as §2

Compound | PC50 (PANC-1 [1]) | IC50 (PANC-1 [2]) | further results
COCCC/C=C1/C(=O)C[C@H]2[C@@H]3CCC4=CC(=O)CC[C@]4(C)[C@H]3CC[C@]12C | 52 µM | > 100 µM | 
CCC/C=C1\C(=O)C[C@H]2[C@@H]3CCC4=CC(=O)CC[C@]4(C)[C@H]3CC[C@]12C | 18 µM | > 100 µM | 
CC=C1CC[C@H]2[C@@H]3CCC4=CC(=O)CC[C@]4(C)[C@H]3CC[C@]12C (mixture of isomers) |  | > 100 µM | Activity (PANC-1 [3]): Active; Activity (PANC-1 [4]): Active; Activity (PANC-1 [1]): Dose-dependent effect; inhibition (PANC-1 [5]): Active; inhibition (PANC-1 [6]): Active; Activity (PANC-1 [7]): Active; Activity (PANC-1 [8]): Active; Ratio (PANC-1 [9]): 34; inhibition (PANC-1 [10]): Dose-dependent effect
CCC/C=C1/C(=O)C[C@H]2[C@@H]3CCC4=CC(=O)CC[C@]4(C)[C@H]3CC[C@]12C | 14 µM | > 100 µM | 
COc1cc(C[C@H]2C(=O)OC[C@@H]2Cc2ccc(OC)c(OC)c2)ccc1O [ARCTIGENIN] | 0.8 µM |  | 
CC/C=C1\C(=O)C[C@H]2[C@@H]3CCC4=CC(=O)CC[C@]4(C)[C@H]3CC[C@]12C | 17 µM | > 100 µM | 
C/C=C1\C(=O)C[C@H]2[C@@H]3CCC4=CC(=O)CC[C@]4(C)[C@H]3CC[C@]12C [GUGGULSTERONE] | 37 µM | 42 µM | 
C/C=C1/C(=O)C[C@H]2[C@@H]3CCC4=CC(=O)CC[C@]4(C)[C@H]3CC[C@]12C [E-GUGGULSTERONE] | 42 µM | > 100 µM | 
C=C1C(=O)C[C@H]2[C@@H]3CCC4=CC(=O)CC[C@]4(C)[C@H]3CC[C@]12C | 1.6 µM | 11 µM | inhibition (PANC-1 [11]): Active; inhibition at 1.25 µM (PANC-1 [12]): 100%; Activity (PANC-1 [13]): Active; Activity (PANC-1 [1]): Dose-dependent effect; Activity (PANC-1 [14]): Active; Activity (PANC-1 [15]): Active; Activity (PANC-1 [16]): Active; Ratio (PANC-1 [9]): 6.5; inhibition (PANC-1 [10]): Dose-dependent effect
C/C=C1/C(=O)C[C@H]2[C@@H]3CC[C@H]4CC(=O)CC[C@]4(C)[C@H]3CC[C@]12C | >100 µM | > 100 µM | 
CC/C=C1/C(=O)C[C@H]2[C@@H]3CCC4=CC(=O)CC[C@]4(C)[C@H]3CC[C@]12C | 50 µM | > 100 µM | 
CC[C@H]1C(=O)C[C@H]2[C@@H]3CC[C@H]4CC(=O)CC[C@]4(C)[C@H]3CC[C@]12C | 18 µM | > 100 µM | 
